Compound activity as filed in PubChem.
This is a sample that favours compounds with a hit; in the whole collection about 2.5% have one here.
TRPC6 inh = mouse TRPC6 channel inhibitors, primary screen, cell-based, HEK293, membrane potential dye | Short transient receptor potential channel 6 (Mus musculus), Q61143 | ACh-evoked depolarization; active compounds read low | B-score at 10 µM | actives 1.1% (n = 310,000) | AID 2553, 2010;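 active = B-score under library mean minus 3 SD, initial fluorescence not abnormally high, positive integrated signal ratio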;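 note: B-score derived from integrated fluorescence ratio over the kinetic read; more negative B-score means stronger inhibition of depolarization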
Target sequence (Q61143 whole entry, looked up): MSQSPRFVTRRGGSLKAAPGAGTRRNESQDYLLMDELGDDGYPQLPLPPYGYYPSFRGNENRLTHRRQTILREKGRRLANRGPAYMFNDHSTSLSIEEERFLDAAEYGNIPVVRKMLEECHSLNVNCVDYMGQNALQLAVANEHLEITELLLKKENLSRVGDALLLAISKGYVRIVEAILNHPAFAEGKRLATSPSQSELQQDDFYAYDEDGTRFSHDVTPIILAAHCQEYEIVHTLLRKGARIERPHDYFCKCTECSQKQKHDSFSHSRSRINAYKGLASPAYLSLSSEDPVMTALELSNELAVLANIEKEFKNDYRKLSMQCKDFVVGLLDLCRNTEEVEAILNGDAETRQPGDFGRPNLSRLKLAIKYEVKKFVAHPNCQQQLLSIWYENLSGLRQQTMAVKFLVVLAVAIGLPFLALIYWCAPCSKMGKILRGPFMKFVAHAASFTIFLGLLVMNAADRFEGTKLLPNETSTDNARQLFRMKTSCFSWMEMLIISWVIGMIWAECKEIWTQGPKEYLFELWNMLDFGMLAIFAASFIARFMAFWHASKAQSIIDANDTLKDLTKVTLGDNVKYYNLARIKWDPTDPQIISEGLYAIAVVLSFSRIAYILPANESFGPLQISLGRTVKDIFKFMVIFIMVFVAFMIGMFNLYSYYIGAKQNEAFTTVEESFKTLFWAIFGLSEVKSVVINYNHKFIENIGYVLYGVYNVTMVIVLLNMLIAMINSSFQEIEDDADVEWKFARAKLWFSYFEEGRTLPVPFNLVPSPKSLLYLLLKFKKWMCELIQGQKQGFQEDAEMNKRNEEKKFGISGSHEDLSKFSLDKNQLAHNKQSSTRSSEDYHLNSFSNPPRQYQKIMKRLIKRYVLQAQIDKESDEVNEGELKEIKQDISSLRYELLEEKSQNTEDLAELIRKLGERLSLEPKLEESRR
TRPC4 agonist = activators of mouse TRPC4 channel, primary screen, Fluo4 calcium, HEK293 TRPC4beta/mu-opioid cells | B-score at 10 µM | Short transient receptor potential channel 4 (Mus musculus), Q9QUQ5 | Fluo4 calcium fluorescence; active compounds read high | AID 2237, 2010 | actives 0.49% (n = 310,000);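 active = B-score above 5 SD of library B-scores, and initial fluorescence ratio not above library mean plus 5 SD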;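 note: positive B-score marks a calcium rise read as TRPC4 activation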
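Material: HEK293 stable line with TRPC4beta plus mu-opioid receptor; technique: Fluo4 calcium-sensitive dye fluorescence, kinetic, 1 Hz baseline; timing: Fluo4 dye loading 45 min at room temperature, 110 s recording; controls: assay buffer as low control, maximal DAMGO as high control; read-out: integrated baseline-normalised fluorescence ratio, converted to per-well B score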
Platelet DG rel = inhibitors of platelet dense granule secretion, primary screen, cell-based, MLPCN, human platelets; human platelet-rich plasma, SFLLRN dense granule ATP release, luminescence; inhibition, %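 (compounds screened at 7.5 µM in platelet-rich plasma)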; actives 0.22% (n = 300,000); AID 1663, 2009;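 active = mean replicate score, as percent of positive control, at or above 50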
TRPC4 PAM = positive allosteric modulators of TRPC4, primary screen, cell-based, mouse TRPC4beta, HEK293 mu-opioid, Fluo-4 calcium; B-score at 10 µM; actives 0.42% (n = 310,000); AID 2227, 2009; DAMGO EC20, Fluo-4 Ca2+ flux; active compounds read high;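 active = B-score of calcium response area above 5 SD of library B-scores, with initial fluorescence ratio within 5 SD of library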;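 note: B-score of integrated fluorescence ratio over time as area under calcium response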
TRPC4 block = inhibitors of mouse TRPC4 channel, primary screen, Fluo4 calcium, HEK293 TRPC4beta/mu-opioid cells. Short transient receptor potential channel 4 (Mus musculus), Q9QUQ5. DAMGO-evoked Fluo4 calcium flux; active compounds read low. B-score at 10 µM. actives 0.39% (n = 300,000). AID 2247, 2010;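 active = B-score over 3 SD under the library average, no early fluorescence shift, positive overall ratio signal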
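Material: HEK293 cells with stable TRPC4beta plus mu-opioid receptor expression; probe or stimulus: DAMGO in two steps, submaximal then maximal; technique: Fluo4 calcium fluorescence by kinetic imaging, 5 s 1 Hz baseline; measure: integrated fluorescence ratio relative to baseline, converted to per-well B score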
TRPC6 activator = mouse TRPC6 channel activators, primary screen, cell-based, HEK293, membrane potential dye; Short transient receptor potential channel 6 (Mus musculus), Q61143; HEK293-TRPC6 membrane potential dye fluorescence; active compounds read high; B-score at 10 µM; actives 0.13% (n = 310,000);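 active = B-score of the integrated fluorescence ratio above library mean plus 3 SD, and starting fluorescence ratio within library mean plus 5 SD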;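 note: higher score means more depolarization so channel activation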
TRPC4 spec 2 = second check of whether TRPC6 inhibitors also affect mouse TRPC4. HEK293 TRPC4/MOR, membrane potential dye fluorescence; channel activated by saturating DAMGO dose. shares compounds with TRPC6 inh. inhibition, % at 10 µM. AID 2776. actives 42% (n = 920);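 active = compounds whose fluorescence signal differed from control wells by over 3 SD, either direction, in both duplicate plates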
TRPC4 spec = mouse TRPC4 modulation by TRPC6 hits, confirmation, selectivity assay for TRPC6 inhibitor project, cell-based, HEK293 TRPC4/mu-opioid, membrane potential dye; membrane potential fluorescence; activity change, negative = inhibition, % at 10 µM; shares compounds with TRPC6 inh; actives 61% (n = 920); AID 2777, 2010;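 active = rise or fall in signal beyond 3 SD of buffer-only wells in both replicate plates, either sign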;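 note: integrated kinetic ratio of fluorescence range over baseline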
HEK293 MPD ctr 2-1 = nonspecific membrane potential effects, parental HEK293, confirmation, counter-screen for TRPC6 inhibitor project, cell-based, second counter screen | actives 31% (n = 920) | parental HEK293 membrane potential dye fluorescence; maximal acetylcholine challenge after compound addition | signal change vs control, % at 10 µM | shares compounds with TRPC6 inh;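 active = membrane potential signal moving either way by over 3 SD of the maximum-effect control, in both duplicate plates, meaning non-specific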
HEK293 MPD ctr-1 = membrane potential modulation in parental HEK293, confirmation, counter-screen for TRPC6 inhibitor project, cell-based | shares compounds with TRPC6 inh | parental HEK293 membrane potential dye fluorescence | membrane potential signal change, % at 10 µM | actives 60% (n = 920) | AID 2780, 2010;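 active = membrane potential signal shifting up or down by more than 3 SD of buffer-only wells, on both duplicate plates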
HEK293 MPD ctr-2 = parental HEK293 membrane potential modulation, confirmation, counter-screen for TRPC6 modulator project, cell-based. membrane potential signal change, % at 10 µM. membrane potential dye fluorescence. actives 51% (n = 2,400). shares compounds with TRPC6 inh;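 active = membrane potential signal moves up or down beyond 5 SD from buffer-only wells, on both duplicate plates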
HEK293 MPD ctr 2-2 = second counter-screen for TRPC6 modulators: effect in parental HEK293 cells | shares compounds with TRPC6 inh | membrane potential dye fluorescence; after compound, maximal acetylcholine stimulation | inhibition, % at 10 µM | actives 14% (n = 2,400);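 active = membrane potential signal drops by more than 5 SD from the mean control signal, in both duplicate plates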;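 note: plate controls were acetylcholine ECmax control wells for no effect and buffer only wells for full effect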
TRPC4 ctr mod = TRPC4 modulation by TRPC6 hit compounds, confirmation, selectivity assay for TRPC6 modulator project, cell-based, HEK293 TRPC4/mu-opioid, membrane potential dye, mouse | shares compounds with TRPC6 inh | membrane potential fluorescence | actives 69% (n = 2,400) | percent change from control (negative = decrease, positive = increase), % at 10 µM;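 active = membrane potential signal moved up or down beyond 5 SD of buffer control wells, in both duplicate plates, actives on both sides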;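 note: plate controls were assay buffer wells for no effect and DAMGO maximal-effect wells for full effect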
TRPC4/MOR inh 2 = second check of whether TRPC6 modulators also affect mouse TRPC4 | actives 55% (n = 2,400) | HEK293 TRPC4/mu-opioid, membrane potential dye fluorescence; stimulated with maximal-effect DAMGO | AID 488928 | inhibition, % at 10 µM | shares compounds with TRPC6 inh;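 active = drop in membrane potential signal beyond 5 SD of the control wells in both duplicate plates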;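 note: TRPC4 counter screen for TRPC6 hits run under conditions tuned for TRPC6 not TRPC4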
TRPC6 block conf = mouse TRPC6 channel inhibitors, confirmation, HEK293 cells, membrane potential dye, duplicate. inhibition, % at 10 µM. shares compounds with TRPC6 inh. ACh-evoked depolarization. actives 43% (n = 3,300);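 active = fluorescence ratio falls more than 5 SD below the full-stimulation control mean, in both duplicate runs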;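 note: integrated fluorescence ratio of peak minus minimum over baseline after agonist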
TRPC6 act confirm = mouse TRPC6 channel activators, confirmation, HEK293 cells, membrane potential dye, duplicate; shares compounds with TRPC6 inh; AID 488961, 2010; actives 11% (n = 2,800); HEK293-TRPC6 membrane potential dye fluorescence, FDSS; activation, % at 10 µM;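 active = ratio signal rise beyond 5 SD above unstimulated control wells' mean, seen in both duplicate runs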;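 note: plate controls were buffer EC0 wells for no effect and acetylcholine ECmax response for full effect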
* marks the source's active call; other numbers are inactive results; i = inactive; . = no result shown; + = active, no number.

SMILES	TRPC6 inh	TRPC4 agonist	Platelet DG rel	TRPC4 PAM	TRPC4 block	TRPC6 activator	TRPC6 block conf	TRPC6 act confirm	others
CCOC(=O)c1c(NCCN(C)C)c2ccccc2[nH]c1=O	i	i	2.9	i	i	i	.	.
COc1ccc(-c2csc(N(CCCN(C)C)C(=O)c3ccc(C)cc3)n2)cc1	-6.49*	i	8.8	i	i	i	56.0%*	i	HEK293 MPD ctr-2=i;HEK293 MPD ctr 2-2=i;TRPC4 ctr mod=i;TRPC4/MOR inh 2=81.5%*
CN(C)CCCN(CCCN(C)C)C(=S)Nc1ccc(S(=O)(=O)N2CCOCC2)cc1	i	i	4.7	i	i	i	.	.
Nc1c(-c2ccccc2)sc2ccc3ccccc3[n+]12	-4.99*	i	8.7	i	i	i	44.0%*	i	HEK293 MPD ctr-2=-99.0%*;HEK293 MPD ctr 2-2=i;TRPC4 ctr mod=-18.5%*;TRPC4/MOR inh 2=i
CCOc1nc(C)cc(C)c1S(=O)(=O)c1cccc(Cl)c1	i	i	0.7	i	i	i	.	.
COc1cc2c(cc1OC)C(c1ccccc1)NC(C)(C)C2 (stereo unspecified)	i	i	4.9	i	i	i	.	.
CCOC(=O)c1ccc(/C=C2/C=C(c3ccccc3)N(c3ccc(Cl)c(C(=O)O)c3)C2=O)cc1	i	72*	-10.4	i	i	36*	i	686.0%*	HEK293 MPD ctr-2=+;HEK293 MPD ctr 2-2=i;TRPC4 ctr mod=377.0%*;TRPC4/MOR inh 2=i
CN(C)CCCN(C(=O)c1ccco1)c1nc2c(F)cccc2s1	-9.79*	i	-1.0	i	i	i	107.4%*	i	TRPC4 spec 2=18.0%*;TRPC4 spec=-31.9%*;HEK293 MPD ctr 2-1=25.5%*;HEK293 MPD ctr-1=-299.5%*
COc1ccc(CNC(=O)CCC(=O)Nc2nnc(CC(C)C)s2)cc1	i	i	-6.7	i	i	i	.	.
CC(C)N(CC#CC(O)(c1ccccc1)c1ccccc1)CCO	i	i	-1.2	i	i	i	.	.
COc1ccccc1N1CCN(c2cc(N3CCCC3)nc(C)n2)CC1	i	i	-6.0	i	i	i	.	.
O=[N+]([O-])c1ccc(N=Nc2c(Cl)cc(O)cc2Cl)cc1	-9.64*	i	73.2*	i	i	i	114.1%*	i	TRPC4 spec 2=27.0%*;TRPC4 spec=5.7%*;HEK293 MPD ctr 2-1=-26.0%*;HEK293 MPD ctr-1=i
O=C(OCc1nnc(-c2ccccc2)o1)c1ccc2c(c1)OCCO2	-5.75*	i	-5.3	i	i	i	i	.	HEK293 MPD ctr-2=i;HEK293 MPD ctr 2-2=i;TRPC4 ctr mod=12.5%*;TRPC4/MOR inh 2=i
Cc1nc2ccccc2c2oc(C(=O)N3CC(C)CC(C)C3)cc12 (stereo unspecified)	i	i	1.5	i	i	i	.	.
CC(NC(=O)/C(C#N)=C/c1ccc(C(=O)O)cc1)c1ccccc1 (stereo unspecified)	i	i	-0.5	i	i	i	.	.
CC(=O)N1CCc2ccc(S(=O)(=O)N3CCN(C)CC3)cc21	-5.09*	i	-2.5	i	i	i	i	.	HEK293 MPD ctr-2=123.0%*;HEK293 MPD ctr 2-2=i;TRPC4 ctr mod=40.0%*;TRPC4/MOR inh 2=i
CCOC(=O)c1[nH]c2ccc(F)cc2c1NC(=O)CN1CCN(C/C=C/c2ccccc2)CC1	-11.8*	i	39.8	i	i	i	87.9%*	i	TRPC4 spec 2=40.0%*;TRPC4 spec=-20.9%*;HEK293 MPD ctr 2-1=i;HEK293 MPD ctr-1=-246.5%*
NNC(=O)c1cc2c(N3CCC(Cc4ccccc4)CC3)ncnc2s1	i	i	-14.5	i	i	i	.	.
Cc1ccc(S(=O)(=O)n2cnc(C)c2)cc1	-8.24*	i	-4.6	i	i	i	i	i	TRPC4 spec 2=i;TRPC4 spec=i;HEK293 MPD ctr 2-1=i;HEK293 MPD ctr-1=i
CCc1cccc(NS(=O)(=O)c2ccc3c(c2)NC(=O)CC(=O)N3)c1	i	i	-9.6	i	i	i	.	.
O=C(O)CCCNC(=O)c1nn(Cc2ccccc2)c(=O)c2ccccc12	i	i	1.7	i	i	i	.	.
CN1C2CCC1CC(NC(=O)c1cc(Cl)cc3[nH]cnc13)C2 (stereo unspecified)	i	i	1.6	i	i	i	.	.
COc1ccc(NC(=O)CN2CCC(n3c(C)nc4cc(F)ccc43)CC2)c(OC)c1	i	i	5.6	i	i	i	.	.
